Data set [1] deals with T1, Cytochrome P450 11B1, mitochondrial (Homo sapiens, UniProt P15538).
T1 sequence (P15538 whole entry): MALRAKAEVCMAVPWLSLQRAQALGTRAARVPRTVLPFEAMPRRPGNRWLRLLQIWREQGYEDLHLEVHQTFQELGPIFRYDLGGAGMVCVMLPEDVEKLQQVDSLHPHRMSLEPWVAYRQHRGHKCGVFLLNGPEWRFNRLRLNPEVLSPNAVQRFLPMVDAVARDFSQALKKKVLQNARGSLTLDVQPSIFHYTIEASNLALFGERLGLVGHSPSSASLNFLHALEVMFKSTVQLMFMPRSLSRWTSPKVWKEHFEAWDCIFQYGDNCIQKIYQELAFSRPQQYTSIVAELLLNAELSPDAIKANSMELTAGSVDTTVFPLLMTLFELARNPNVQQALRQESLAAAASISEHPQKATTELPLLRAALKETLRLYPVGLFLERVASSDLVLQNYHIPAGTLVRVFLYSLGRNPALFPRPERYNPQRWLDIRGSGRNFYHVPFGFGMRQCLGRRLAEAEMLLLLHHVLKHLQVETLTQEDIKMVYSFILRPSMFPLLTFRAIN
Nature of the data set: Inhibition of human CYP11B1 expressed in hamster V79MZ cells using [1,2-3H]-11-deoxycorticosterone as substrate after 6 hrs by HPLC analysis. It is filed as cell-based. In short, it runs like this: (§1)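 V79MZ cells expressing recombinant human CYP11B1 or CYP11B2, or rat CYP11B1, incubated with [1,2-³H]-11-deoxycorticosterone (100 nM) and inhibitor over a range of concentrations; ketoconazole as reference.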

Data set [2] concerns the target T2, Cytochrome P450 11B2, mitochondrial (Homo sapiens, UniProt P19099).
T2 sequence (P19099 whole entry): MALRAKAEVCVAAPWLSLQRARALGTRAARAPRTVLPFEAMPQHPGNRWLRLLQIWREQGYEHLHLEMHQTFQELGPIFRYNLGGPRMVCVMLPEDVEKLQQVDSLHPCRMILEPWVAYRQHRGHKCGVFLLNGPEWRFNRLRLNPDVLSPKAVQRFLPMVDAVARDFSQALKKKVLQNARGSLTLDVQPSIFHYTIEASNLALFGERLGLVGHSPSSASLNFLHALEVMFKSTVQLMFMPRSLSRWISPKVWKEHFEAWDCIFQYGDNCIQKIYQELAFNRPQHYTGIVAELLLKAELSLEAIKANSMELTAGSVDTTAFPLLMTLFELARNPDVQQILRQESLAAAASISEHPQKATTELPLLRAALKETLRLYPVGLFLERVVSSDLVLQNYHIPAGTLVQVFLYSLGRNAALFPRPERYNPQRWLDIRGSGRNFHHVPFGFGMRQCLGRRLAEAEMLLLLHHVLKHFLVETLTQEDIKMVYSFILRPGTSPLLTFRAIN
Nature of the data set: Inhibition of human CYP11B2 expressed in hamster V79MZ cells using [1,2-3H]-11-deoxycorticosterone as substrate after 6 hrs by HPLC analysis. Format: ADME, cell-based. Summed up:
as §1

The nature of data set [3]: Selectivity ratio of IC50 for human CYP11B2 expressed in hamster V79MZ cells to IC50 for human CYP11B1 expressed in hamster V79MZ cells. Summed up:
as §1

The target of data set [4] is T3, Cytochrome P450 11B1, mitochondrial (Rattus norvegicus, UniProt P15393).
T3 sequence (P15393 whole entry): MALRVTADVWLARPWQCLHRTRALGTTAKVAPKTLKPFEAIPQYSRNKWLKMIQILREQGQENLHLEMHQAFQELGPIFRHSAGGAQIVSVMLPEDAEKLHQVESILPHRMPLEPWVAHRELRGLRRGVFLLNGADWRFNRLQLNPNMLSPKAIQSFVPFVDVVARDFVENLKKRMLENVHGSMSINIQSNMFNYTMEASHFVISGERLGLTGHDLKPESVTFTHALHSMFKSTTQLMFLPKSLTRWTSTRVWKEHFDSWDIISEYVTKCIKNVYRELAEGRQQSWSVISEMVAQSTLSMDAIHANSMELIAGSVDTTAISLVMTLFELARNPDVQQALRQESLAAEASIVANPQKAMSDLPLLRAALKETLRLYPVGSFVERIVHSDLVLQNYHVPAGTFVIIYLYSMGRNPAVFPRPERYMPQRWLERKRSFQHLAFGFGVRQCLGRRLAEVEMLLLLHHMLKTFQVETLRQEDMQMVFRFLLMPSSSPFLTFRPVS
Nature of the data set: Inhibition of CYP11B1 in Sprague-Dawley rat adrenal tissue using 11-deoxycorticosterone as substrate after 4 hrs by SPA.

Data set [5] can be described thus: Half life in rat liver S9 fractions at 1 uM in presence of NADPH/UDPGA by LC-MS/MS analysis. Format: ADME, tissue-based. Summed up:
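Samples taken at 0, 5, 15 and 60 min, stopped with cold acetonitrile containing internal standard. Remaining parent measured by LC-MS/MS.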

The text below walks through data of ChEMBL document CHEMBL4014346, “Lead Optimization Generates CYP11B1 Inhibitors of Pyridylmethyl Isoxazole Type with Improved Pharmacological Profile for the Treatment of Cushing's Disease” (J Med Chem, 2017).

One may read the IC50 as the concentration that inhibits the measured activity by half. A high value points to weaker potency. On to `Cc1cncc(Cc2ccc(NC3CC3)nc2)c1`, for which the IC50 is 4 nM in data set [1] and 32 nM in data set [2]. Moreover, the “Ratio IC50” value in data set [3] was determined as 8.
As for `Cc1cncc(Cc2csnc2-c2ccccc2)c1`, the IC50 in data set [1] was 48 nM; in data set [2], 152 nM. Moreover, the “Ratio IC50” value in data set [3] came to 3.
For `Cc1cncc(Cc2ccc(-c3ccccc3F)nc2)c1`, in that order: 3 nM, 27 nM and 9.
For `Cc1cncc(Cc2cc(-c3ccccc3)nn2C)c1`, in that order: 1 nM, 6 nM and 6.
With `Cc1cncc(Cc2ccc(S(=O)(=O)c3ccccc3)nc2)c1`, the IC50 in data set [1] worked out at 20 nM; in data set [2], 173 nM. For the same compound, the “Ratio IC50” value in data set [3] worked out at 9.
For `Cc1cncc(Cc2cnc(-c3ccccc3)s2)c1`, in that order: 9 nM, 24 nM and 3.
Taken in the same sequence, the figures for `c1ccc(-c2cc(Cn3ccnc3)sn2)cc1` were 14 nM, 120 nM and 9.
Taken in the same sequence, the figures for `Cn1c(Cn2ccnc2)cnc1-c1ccccc1` were 516 nM, 507 nM and 1.
Consider `c1ccc(-c2ncc(Cn3ccnc3)[se]2)cc1`, for which the IC50 was 104 nM in data set [1] and 657 nM in data set [2]. The “Ratio IC50” value in data set [3] amounted to 6.
In the case of `Cc1cncc(Cc2ccc(-c3ccoc3)nc2)c1`, the concentration for half-maximal inhibition (IC50) in data set [1] was 4 nM; in data set [2], 28 nM. In data set [3], the “Ratio IC50” value is recorded as 7.
Taken in the same sequence, the figures for `Cc1cncc(Cc2ccc(S(=O)(=O)c3ccccc3F)nc2)c1` were 2 nM, 17 nM and 9.
As for `c1ccc(-c2ncc(Cn3ccnc3)o2)cc1`, the IC50 came out at 150 nM in data set [1] and 520 nM in data set [2]. Besides, the “Ratio IC50” value in data set [3] is 4.
For `Cc1cncc(Cc2ccc(-c3ccnn3C)nc2)c1`, in that order: 16 nM, 97 nM and 6.
Regarding `Cc1cncc(Cc2ccc(N3CCOCC3)nc2)c1`, the IC50 in data set [1] turned out to be 22 nM; in data set [2] it was 90 nM. The “Ratio IC50” value in data set [3] stood at 4.
Take `Cc1cncc(Cc2cc(-c3ccccc3)n[nH]2)c1`: the 50% inhibitory concentration (IC50) in data set [1] stood at 137 nM; in data set [2], 586 nM. Besides, in data set [3], the “Ratio IC50” value is 4.
Taken in the same sequence, the figures for `Cc1cncc(Cc2cc(-c3ccccc3)ns2)c1` were 1 nM, 8 nM and 8.
Taken in the same sequence, the figures for `Cc1cncc(Cc2ccc(Sc3ccccc3)nc2)c1` were 5 nM, 30 nM and 6.
For `c1ccc(-c2cc(Cn3ccnc3)on2)cc1`, in that order: 148 nM, 1300 nM and 9.
In the case of `Cc1cncc(Cc2ccc(-c3cccc(NS(C)(=O)=O)c3)nc2)c1`, the values for the IC50 in data set [1] and in data set [2] were 2 nM and 16 nM, respectively. The “Ratio IC50” value in data set [3] is 8.
Consider `Cc1cncc(Cc2cnc(-c3ccccc3)o2)c1`, for which the IC50 stood at 14 nM in data set [1] and 116 nM in data set [2]. For the same compound, the “Ratio IC50” value in data set [3] is on record as 8.
Taken in the same sequence, the figures for `c1ccc(-c2nscc2Cn2ccnc2)cc1` were 57 nM, 174 nM and 3.
Regarding `Cn1nc(-c2ccccc2)cc1Cn1ccnc1`, the IC50 in data set [1] is 58 nM; in data set [2] it was 215 nM. Further, the “Ratio IC50” value in data set [3] is listed as 4.
For `Cc1cncc(Cc2ccc(Sc3ccccc3F)nc2)c1`, the IC50 in data set [1] was determined as 3 nM; in data set [2], 24 nM. Besides, the “Ratio IC50” value in data set [3] came out at 8.
Consider `c1ccc(-c2ncc(Cn3ccnc3)s2)cc1`, for which the IC50 in data set [1] worked out at 62 nM; in data set [2], 459 nM. The “Ratio IC50” value in data set [3] is listed as 7.
Turning to `Cc1cncc(Cc2ccc(-c3cnn(C)c3)nc2)c1`, the half-maximal inhibitory concentration (IC50) in data set [1] was 42 nM; in data set [2], 182 nM. The “Ratio IC50” value in data set [3] was found to be 4.
For orientation: half-life means the time in which the quantity being followed falls by half. In data set [4], `CC(C)(C(=O)c1cccnc1)c1cccnc1` [METYRAPONE] had a half-inhibitory concentration (IC50) of 5000 nM. Also, the half-life at 1 µM in data set [5] came out at 12 min.
